Where “and” joins values, the source holds several entries; their conditions need not be identical. Identical values can stand only once. Entries after “also recorded” stand apart in the source; their conditions may differ.
Columns and labels:
[1] = tested on: Japanese patients with relapsed or refractory B‐NHL; test: Phase I study: safety, adverse events and DLT; assay type: in vivo, human
In short: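 Patients received 800 mg orally once in a 4-day cycle 0, then 800 mg BID in 28-day cycles; reduction to 600 then 400 mg BID permitted. AEs graded by CTCAE v4.03, with hematology, chemistry, urinalysis, vital signs, 12-lead ECG and LVEF by echo/MUGA. DLT assessed over cycles 0–1 in patients completing both with ≥75% cycle-1 compliance, or having DLT. Safety set: ≥1 dose.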

[2] = Phase I study: plasma and urine pharmacokinetics; assay type: in vivo, human; conditions: for R ss: AUC(0-12h) on cycle 1 day 15/AUC(0-inf) on cycle 0 day 1; for t max: median (minimum, maximum)
[3] = tested on: refractory B‐NHL and advanced solid tumors; conditions: study outside of Japan; cited from earlier work
[4] = tested on: relapsed or refractory B‐cell lymphoma; test: Phase I study: antitumor activity, Lugano Classification; assay type: in vivo, human
In short: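 Oral dosing: 800 mg single dose in 4-day cycle 0, then 800 mg BID in 28-day cycles. Response assessed by CT per Lugano Classification. Bone marrow aspiration or biopsy if screening was positive or unconfirmed, to confirm CR, or when clinically indicated. Best overall response summarized overall and by DLBCL or FL in patients receiving ≥1 dose. ORR given with two-sided Clopper-Pearson exact 95% CIs.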

[5] = seven treated patients, investigator assessment

## CCN(c1cc(-c2ccc(CN3CCOCC3)cc2)cc(C(=O)NCc2c(C)cc(C)[nH]c2=O)c1C)C1CCOCC1 [Tazemetostat]
[1]; n = 7
  AE fatigue: 29%
  AE leading to dose reduction: 14.3%
  AE nasopharyngitis: 71.4%
  AE rash: 29%
  AE stomatitis: 29%
  AE thrombocytopenia: 42.9% and 43%
  AEs leading to dose interruption: 57.1%
  Grade 3 AE anemia: 14.3%
  Grade 3 AE fatigue: 14.3%
  Grade 3 AE hypophosphatemia: 14.3%
  Grade 3 AE increased γ‐glutamyltransferase: 14.3%
  Grade 3 AE leukopenia: 14.3%
  Grade 3 AE lymphopenia: 14.3%
  Grade 3 AE neutropenia: 14.3%
  Grade 3 AE squamous cell carcinoma of the tongue: 14.3%
  Grade 3 AE thrombocytopenia: 28.6%
  Grade 3 or higher AEs: 57.1%
  Grade 4 AE increased levels of blood triglycerides: 14.3%
  Grade 4 AE intestinal perforation: 14.3%
  TR‐AE dysgeusia: 42.9%
  TR‐AE thrombocytopenia: 42.9%
  grade 2 peripheral neuropathy, leading to drug dose reduction: 14.3%
  patients having at least one TR‐AE: 85.7%
  patients who died or had AEs resulting in death: None
  patients who experienced at least one AE: seven
  treatment‐related serious AEs: No treatment‐related serious AEs
[1]; n = 7, intestinal perforation and squamous cell carcinoma of the tongue
  Serious AEs: 28.6%
[1]; n = 7, listed as tazemetostat
  treatment‐related serious AEs: both assessed as not related to study drug; also recorded: No treatment‐related SAEs
[1]; n = 7, section 3.2
  patients who received a reduction in the tazemetostat dose: 14.3%
[1]; one patient
  time to first dose reduction: 4.9 months
[2]; 800 mg oral
  absorption after oral administration: rapidly absorbed
[2]; mean (SD)
  R ss: 0.849 (0.277)
[2]; mean (SD), listed as tazemetostat
  R ss: 0.849
[2]; both after C0D1 and C1D15 dosing
  mean urinary excretion of tazemetostat: less than 3%
[2]; human, plasma, oral, 800 mg
  Vd/F: 1910 L
[2]; human, plasma, oral, 800 mg BID, AUC(0‐ t ), plasma, after multiple doses, Cycle 1 day 15, last sampling time point 12 h, mean (SD), N = 7
  AUC: 4490 ng·h/mL
[2]; human, plasma, oral, 800 mg BID, t max, plasma, after multiple doses, Cycle 1 day 15, N = 7
  t max: ~1 h
[2]; human, plasma, oral, 800 mg, AUC(0‐12 h), plasma, after single dose, Cycle 0 day 1, mean (SD), N = 7
  AUC: 4700 ng·h/mL
[2]; human, plasma, oral, 800 mg, AUC(0‐ t ), plasma, after single dose, Cycle 0 day 1, last sampling time point 72 h, mean (SD), N = 7
  AUC: 5990 ng·h/mL
[2]; human, plasma, oral, 800 mg, AUC(0‐inf), plasma, after single dose, Cycle 0 day 1, mean (SD), N = 7
  AUC: 6030 ng·h/mL
[2]; human, plasma, oral, 800 mg, t max, plasma, after single dose, Cycle 0 day 1, N = 7
  t max: ~2 h
[2]; human, plasma, po, 800 mg
  Cmax: 1150 ng/mL
[2]; plasma, after multiple doses 800 mg BID, Cycle 1 day 15, mean (SD), N = 7
  C ss,min: 95.1 (37.7) ng/mL
[2]; plasma, after multiple doses, Cycle 1 day 15, N = 7
  t max: 1.05 (0.88, 2.03) h
[2]; plasma, after single dose, Cycle 0 day 1, N = 7
  t max: 1.97 (0.95, 4.08) h
[3]
  recommended dose: 800 mg BID
[4]; DLBCL
  responses in patients with DLBCL: one of three
[4]; DLBCL (n = 3), 800 mg BID
  Best overall response: Complete response (CR): 1 (33.3) n (%)
  Best overall response: Not evaluable: 0 (0.0) n (%)
  Best overall response: Partial response (PR): 0 (0.0) n (%)
  Best overall response: Progressive disease: 2 (66.7) n (%)
  Best overall response: Stable disease: 0 (0.0) n (%)
  Objective response rate (CR + PR): 1 (33.3) n (%)
[4]; FL
  responses in patients with FL: three of four
[4]; FL (n = 4), 800 mg BID
  Best overall response: Complete response (CR): 0 (0.0) n (%)
  Best overall response: Not evaluable: 0 (0.0) n (%)
  Best overall response: Partial response (PR): 3 (75.0) n (%)
  Best overall response: Progressive disease: 0 (0.0) n (%)
  Best overall response: Stable disease: 1 (25.0) n (%)
  Objective response rate (CR + PR): 3 (75.0) n (%)
[4]; Total (n = 7), 800 mg BID
  Best overall response: Complete response (CR): 1 (14.3) n (%)
  Best overall response: Not evaluable: 0 (0.0) n (%)
  Best overall response: Partial response (PR): 3 (42.9) n (%)
  Best overall response: Progressive disease: 2 (28.6) n (%)
  Best overall response: Stable disease: 1 (14.3) n (%)
  Objective response rate (CR + PR): 4 (57.1) n (%)
[4]; all patients (4/7), 800 mg BID
  ORR: 57.1%
[4]; n = 7
  patients who experienced a reduction of tumor burden: 85.7%
[4]; one patient with FL with gain‐of‐function mutation in EZH2, partial response
  maximum change in the sum of the product of the diameters from baseline in the target lesion: −82.3%
[4]; [5]
  CR as BOR: 14.3%
  PR as BOR: 42.9%
  progressive disease as BOR: 28.6%
  stable disease as BOR: 14.3%
